# Measurements from the array DNA melting data of Ke et al. (doi:10.1101/2024.01.08.574731).
# How the values were obtained:
# [1] = folding enthalpy; higher = less favourable; fluorescence melt of hairpins on a sequencing array, two-state fit; settings: sodium 0.088 M
# How it was run: (§1)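 Folding enthalpy and melting temperature were estimated with bootstrapped two-state fits and combined across four replicates by inverse-variance weighting, with fitted temperatures raised by 9.35 °C to match UV melts. The data were Cy3 fluorescence of library hairpins, with annealed Cy3 and quencher oligos, on a sequenced MiSeq flow cell in 50 mM Na-HEPES pH 8.0, 25 mM NaCl, imaged in 2.5 °C steps up to 60 °C and normalised to pre-quench Cy3 and control constructs.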
# [2] = melting temperature; fluorescence melt of hairpins on a sequencing array, two-state fit, raised by 9.35 °C to match UV melts; settings: sodium 0.088 M
# How it was run: as §1
Sequence,folding enthalpy [1],Tm [2]
GGCAAACCGAAAGGTGCC (((..(((....)))))),-39.1 kcal/mol,56 °C
GGCAAACGAAAGTTCGCC (((.(((....))).))),-47.9 kcal/mol,53.3 °C
GGCAACGAAAGTTGAGCC ((((((....)))..))),-15.3 kcal/mol,45.4 °C
GGCAACGAAAGTTGGCC ((((((....))).))),-18.7 kcal/mol,64 °C
GGCAAGACGAAAGTCGCC (((..(((....)))))),-18.9 kcal/mol,54.2 °C
GGCAAGCGAAAGCTAGCC (((.(((....))).))),-35.9 kcal/mol,63.4 °C
GGCAATGCGAAAGCAGCC (((..(((....)))))),-17.7 kcal/mol,57.6 °C
GGCAATGGAAACATTACC ((.((((....)))).)),-26.7 kcal/mol,37.3 °C
GGCACACGAAAGTGCGCC (((.(((....))).))),-36.9 kcal/mol,66.7 °C
GGCACAGCGAAAGCTGCC (((..(((....)))))),-12.3 kcal/mol,48.3 °C
GGCACCGAAAGGTAAGCC ((((((....)))..))),-35 kcal/mol,52.6 °C
GGCACCGAAAGGTGCGCC ((((((....)))..))),-6.18 kcal/mol,66.1 °C
GGCACCGAAAGGTGGGCC ((((((....)))..))),-12.5 kcal/mol,52.6 °C
GGCACCGAAAGGTTCGCC ((((((....)))..))),-20 kcal/mol,47.7 °C
GGCACCGAAAGGTTGCC ((((((....))).))),-30.9 kcal/mol,63 °C
GGCACCTCGAAAGAGGCC (((..(((....)))))),-12.2 kcal/mol,38.2 °C
GGCACGACGAAAGTCGCC (((..(((....)))))),-8.64 kcal/mol,38.4 °C
GGCACGGGAAACCGCACC ((..(((....)))..)),-10.3 kcal/mol,32.4 °C
GGCACGTCGAAAGACGCC (((..(((....)))))),-11 kcal/mol,40.7 °C
GGCACTCGAAAGAGGCC (((.(((....)))))),-21.5 kcal/mol,57.8 °C
GGCACTGGAAACAGCGCC (((.(((....))).))),-46.1 kcal/mol,54 °C
GGCACTGGAAACGGTGCC (((((.(....).))))),-50.7 kcal/mol,60.5 °C
GGCACTGGAAACGGTGTC (.(((.(....).))).),-28.1 kcal/mol,41.7 °C

Sequence,folding enthalpy [1],Tm [2]
GGCAGACGAAAGTCGCC (((.(((....)))))),-23.1 kcal/mol,65.2 °C
GGCAGAGAAATCTGCC ((((((....)))))),-32.8 kcal/mol,63.5 °C
GGCAGCACGAAAGTGGCC (((..(((....)))))),-22.3 kcal/mol,51 °C
GGCAGCGAAAGCTAGCC ((((((....))).))),-32.9 kcal/mol,62 °C
GGCAGCGAAAGCTTCGCC ((((((....)))..))),-17.4 kcal/mol,49.1 °C
GGCAGCGCGAAAGCGGCC (((..(((....)))))),-17.3 kcal/mol,58.3 °C
GGCAGGGCGAAAGCCGCC (((..(((....)))))),-18.4 kcal/mol,63.3 °C
GGCAGGGGAAACCCCGCC (((.(((....))).))),-35.7 kcal/mol,57 °C
GGCAGGGGAAACCCTACC ((.((((....)))).)),-26.6 kcal/mol,43.7 °C
GGCAGGGGAAACTCTGCC (((((.(....).))))),-48.5 kcal/mol,57 °C
GGCAGTACGAAAGTAGCC (((..(((....)))))),-21.6 kcal/mol,44.9 °C
GGCAGTGGAAACACCGCC (((.(((....))).))),-27.1 kcal/mol,50.6 °C
GGCAGTGGAAACACTACC ((.((((....)))).)),-29.7 kcal/mol,43.4 °C
GGCATAGGAAACTATGTC (.(((((....))))).),-35 kcal/mol,45.7 °C
GGCATAGGAAACTGTGCC ((((.((....)).)))),-45.3 kcal/mol,53.7 °C
GGCATAGGAAACTGTGTC (.((.((....)).)).),-23.9 kcal/mol,33.5 °C
GGCATCGAAAGATAGGCC ((((((....)))..))),-27.2 kcal/mol,46 °C
GGCATCGAAAGATTCGCC ((((((....)))..))),-25.4 kcal/mol,36.5 °C
GGCATCGGAAACGGTGCC ((((.((....)).)))),-29.8 kcal/mol,60.5 °C
GGCATGGAAACATGCC ((((((....)))))),-34.9 kcal/mol,67.3 °C
GGCATGGCGAAAGCCGCC (((..(((....)))))),-16 kcal/mol,59.4 °C
GGCATGGGAAACCGTGCC ((((.((....)).)))),-33.2 kcal/mol,62.7 °C
GGCATGGGAAACCGTGTC (.((.((....)).)).),-33.7 kcal/mol,43.3 °C

Sequence,folding enthalpy [1],Tm [2]
GGCATGGGAAACTATGCC (((((.(....).))))),-38.9 kcal/mol,53.6 °C
GGCATGTCGAAAGACGCC (((..(((....)))))),-25.2 kcal/mol,52.1 °C
GGCATTCCGAAAGGAGCC (((..(((....)))))),-23.4 kcal/mol,43.1 °C
GGCATTCGAAAGAAGCC (((.(((....)))))),-25 kcal/mol,48.5 °C
GGCATTGGAAACAATGTC (.(((((....))))).),-31.9 kcal/mol,48.1 °C
GGCATTGGAAACAGTGCC ((((.((....)).)))),-43 kcal/mol,52.2 °C
GGCCAAGGAAACTTGGTC (.(((((....))))).),-35.1 kcal/mol,53.3 °C
GGCCAATCGAAAGATGCC (((..(((....)))))),-23.9 kcal/mol,42.9 °C
GGCCACCGAAAGGTGCC (((.(((....)))))),-15.8 kcal/mol,60.8 °C
GGCCACGAAAGTGGAGCC ((((((....)))..))),-15.5 kcal/mol,53.9 °C
GGCCACGAAAGTGGGGCC ((((((....)))..))),-14.2 kcal/mol,60.3 °C
GGCCACGAAAGTGGTGCC ((((((....)))..))),-12.7 kcal/mol,49.9 °C
GGCCACGAAAGTGTGGCC ((((((....)))..))),-33.6 kcal/mol,68.5 °C
GGCCACGAAAGTGTTGCC ((((((....)))..))),-16.7 kcal/mol,49.9 °C
GGCCACTCGAAAGAGGCC (((..(((....)))))),-27.7 kcal/mol,52.3 °C
GGCCAGGGAAACCTGACC ((.((((....)))).)),-34.4 kcal/mol,48.3 °C
GGCCATACGAAAGTAGCC (((..(((....)))))),-20.6 kcal/mol,38.7 °C
GGCCATGCGAAAGCAGCC (((..(((....)))))),-17.1 kcal/mol,48.4 °C
GGCCCAGGAAACCAGGCC ((((..(....)..)))),-31.6 kcal/mol,47 °C
GGCCCAGGAAACTGGACC ((.((((....)))).)),-32.8 kcal/mol,50.5 °C
GGCCCCCGAAAGGGAGCC (((.(((....))).))),-27.1 kcal/mol,66.8 °C
GGCCCCCGAAAGGGTGCC (((.(((....))).))),-27.9 kcal/mol,64.5 °C
GGCCCCGAAAGGGTCGCC ((((((....)))..))),-16.1 kcal/mol,55.5 °C

Sequence,folding enthalpy [1],Tm [2]
GGCCCCGAAAGGGTGCC ((((((....))).))),-23.3 kcal/mol,66.1 °C
GGCCCCGCGAAAGCGGCC (((..(((....)))))),-9.49 kcal/mol,41 °C
GGCCCGCGAAAGCGAGCC (((.(((....))).))),-31.3 kcal/mol,67.2 °C
GGCCCGGGAAACCAGGCC ((((.((....)).)))),-37.9 kcal/mol,55.3 °C
GGCCCGTCGAAAGACGCC (((..(((....)))))),-8.97 kcal/mol,37 °C
GGCCCTCGAAAGAGAGCC (((.(((....))).))),-46.6 kcal/mol,53.3 °C
GGCCGACCGAAAGGTGCC (((..(((....)))))),-25.5 kcal/mol,49.5 °C
GGCCGACGAAAGTCCGCC (((.(((....))).))),-39 kcal/mol,55.1 °C
GGCCGAGGAAACTCAGCC (((.(((....))).))),-32 kcal/mol,46.4 °C
GGCCGAGGAAACTTGGCC ((((.((....)).)))),-49.1 kcal/mol,59.4 °C
GGCCGCGAAAGCGCAGCC ((((((....)))..))),-20.7 kcal/mol,58.4 °C
GGCCGCTCGAAAGAGGCC (((..(((....)))))),-48.5 kcal/mol,56.5 °C
GGCCGGCGAAAGCCAGCC (((.(((....))).))),-22.4 kcal/mol,68.1 °C
GGCCGGCGAAAGCCCGCC (((.(((....))).))),-29.9 kcal/mol,59.7 °C
GGCCGGGGAAACCCAGCC (((.(((....))).))),-42.6 kcal/mol,51.7 °C
GGCCGTACGAAAGTAGCC (((..(((....)))))),-22.6 kcal/mol,42.3 °C
GGCCGTCGAAAGACTGCC (((.(((....))).))),-42.8 kcal/mol,56.8 °C
GGCCTAACGAAAGTTGCC (((..(((....)))))),-20.9 kcal/mol,38.7 °C
GGCCTCCCGAAAGGGGCC (((..(((....)))))),-18.7 kcal/mol,59.1 °C
GGCCTCCGAAAGGAGCC (((.(((....)))))),-16.5 kcal/mol,62.4 °C
GGCCTCCGAAAGGATGCC (((.(((....))).))),-37.2 kcal/mol,56.5 °C
GGCCTCGAAAGAGACGCC ((((((....)))..))),-24.3 kcal/mol,47.7 °C
